In ChEMBL document CHEMBL1157800, “Hasubanan alkaloids with delta-opioid binding affinity from the aerial parts of Stephania japonica” (J Nat Prod, 2010) one finds inhibition and IC50 data, which are given here for nine compounds.

Format in all cases: cell membranes
Assay [1] concerns the target Kappa-type opioid receptor (Homo sapiens) (UniProt P41145). The assay can be described thus: Displacement of [3H]naloxone from kappa opioid receptor expressed in HEK293 cell membrane at 10 uM. A general note: In a radioligand displacement assay an active substance lowers the binding of a labelled ligand.
Assay [2] addresses Delta-type opioid receptor (Homo sapiens, UniProt P41143). The assay can be described thus: Displacement of [3H]deltorphin-2 from human delta opioid receptor expressed in HEK293 cell membrane.
The target of assay [3] is Mu-type opioid receptor (Homo sapiens) (UniProt P35372). The assay can be described thus: Displacement of [3H]naloxone from mu opioid receptor expressed in CHO cell membrane at 10 uM. In a few lines:
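Filtration binding with recombinant human µ receptor CHO cell membranes (0.017 mg/mL) and [3H]-naloxone (0.66 nM). Buffer: 50 mM Tris, 10 mM MgCl2, 1 mM EDTA, pH 7.4. Incubated 90 min, including 60 min shaking, at ca. 23 °C. Harvested onto PEI-presoaked GF/B mats, oven-dried at 50 °C, then liquid scintillation counted.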

SMILES strings stand for the structures.

Sequence of Mu-type opioid receptor (Homo sapiens) (P35372 whole entry): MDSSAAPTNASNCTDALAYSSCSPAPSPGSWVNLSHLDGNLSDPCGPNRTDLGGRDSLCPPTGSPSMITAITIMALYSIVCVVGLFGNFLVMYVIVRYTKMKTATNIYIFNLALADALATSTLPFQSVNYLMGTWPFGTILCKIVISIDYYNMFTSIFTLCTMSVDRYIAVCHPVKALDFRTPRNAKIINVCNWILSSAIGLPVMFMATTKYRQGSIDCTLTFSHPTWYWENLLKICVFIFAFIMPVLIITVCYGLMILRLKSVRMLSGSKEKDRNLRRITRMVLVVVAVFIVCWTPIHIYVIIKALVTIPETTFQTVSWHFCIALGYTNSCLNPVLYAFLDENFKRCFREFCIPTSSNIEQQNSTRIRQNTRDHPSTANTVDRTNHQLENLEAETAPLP
Sequence of Kappa-type opioid receptor (Homo sapiens) (P41145 whole entry): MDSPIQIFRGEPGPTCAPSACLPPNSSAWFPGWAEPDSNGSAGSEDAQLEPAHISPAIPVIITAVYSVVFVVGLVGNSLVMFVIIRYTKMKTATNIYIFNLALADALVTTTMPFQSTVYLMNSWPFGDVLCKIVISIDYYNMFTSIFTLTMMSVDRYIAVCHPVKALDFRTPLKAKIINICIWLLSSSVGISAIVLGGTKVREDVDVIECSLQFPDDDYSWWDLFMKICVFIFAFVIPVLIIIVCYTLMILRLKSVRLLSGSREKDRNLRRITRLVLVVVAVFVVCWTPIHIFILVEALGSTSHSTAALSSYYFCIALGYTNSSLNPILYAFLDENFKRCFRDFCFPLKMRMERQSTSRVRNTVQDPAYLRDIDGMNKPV
Sequence of Delta-type opioid receptor (P41143 whole entry): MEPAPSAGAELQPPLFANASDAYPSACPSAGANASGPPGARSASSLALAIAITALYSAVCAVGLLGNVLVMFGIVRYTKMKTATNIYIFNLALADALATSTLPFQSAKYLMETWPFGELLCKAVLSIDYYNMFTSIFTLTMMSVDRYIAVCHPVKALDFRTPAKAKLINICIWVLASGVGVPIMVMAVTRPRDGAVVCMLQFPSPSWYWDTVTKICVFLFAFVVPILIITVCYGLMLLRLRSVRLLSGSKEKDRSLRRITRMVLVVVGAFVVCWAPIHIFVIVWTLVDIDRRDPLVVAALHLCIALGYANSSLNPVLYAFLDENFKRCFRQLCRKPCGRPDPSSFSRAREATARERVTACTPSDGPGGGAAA

Regarding `COC1=C(OC)[C@]23CCc4ccc(OC)c(O)c4[C@]2(CCN3C)CC1=O` [AKNADININE], the inhibition in assay [1] was found to be 0%; in assay [3], 68%. Further, in assay [2], the concentration for half-maximal inhibition (IC50) worked out at 46 µM.
For `COC1=C2[C@@H]3Cc4ccc(OC)c(O)c4[C@]2(CCN3)C[C@H](O)[C@@H]1O` [SINOCOCULINE] the same measures were 0%, 54% and 37 µM.
Consider `COc1ccc2c(c1O)[C@@]13CCN(C)[C@@]14C[C@@H]2O[C@]4(OC)[C@@H](OC)[C@@H](O)C3`, for which the values for the inhibition in assay [1] and in assay [3] were 0% and 68%, respectively. In assay [2], this compound had a half-maximal inhibitory concentration (IC50) of 2.1 µM.
Take `COC1=C(OC)[C@]23CCc4ccc(OC)c(O)c4[C@@]2(CC1=O)CC(=O)N3C`: the inhibition is 0% in assay [1] and 49% in assay [3]. In assay [2], this compound registered a half-inhibitory concentration (IC50) of 17 µM.
As for `COc1ccc(/C=C/C(=O)O[C@H]2C[C@]34CCN(C)[C@@]35C[C@H](O[C@]5(OC)[C@H]2OC)c2ccc(OC)c(O)c24)cc1O`, the inhibition turned out to be 0% in assay [1] and 56% in assay [3]. The 50% inhibitory concentration (IC50) in assay [2] came to 11.3 µM.
For `COc1ccc2c(c1O)[C@@]13CC(=O)N(C)[C@@]14C[C@@H]2O[C@]4(OC)[C@@H](OC)[C@@H](OC(=O)/C=C/c1ccccc1)C3` the same measures were 0%, 74% and 5.1 µM.
The corresponding values for `COC1=CC[C@]23CCN(C)[C@@]24C[C@H](O[C@@]14O)c1ccc(OC)c(O)c13` [PROSTEPHABYSSINE] are 0%, 67% and 5.5 µM.
Regarding `COc1ccc2c(c1O)[C@@]13CCN(C)[C@@]14C[C@@H]2O[C@]4(OC)[C@@H](O)[C@@H](OC(=O)/C=C/c1ccccc1)C3`, the figures for the inhibition in assay [1] and in assay [3] were 0% and 54%, respectively. The same compound had an IC50 in assay [2] of 2.5 µM.
On to `COc1ccc2c(c1O)[C@@]13CCN(C)[C@@]14C[C@@H]2O[C@]4(O)[C@@H](OC)[C@@H](O)C3` [LONGANINE], for which the inhibition turned out to be 0% in assay [1] and 68% in assay [3]. This compound gave an IC50 in assay [2] of 0.7 µM.

As usually defined, the inhibition is the drop in the measured response relative to a control, in per cent. Usually IC50 stands for the concentration that inhibits the measured activity by half. Lower therefore signals higher potency.
